In ChEMBL document CHEMBL2439991, “Restraining the flexibility of the central linker in terameprocol results in constrained analogs with improved growth inhibitory activity” (Bioorg Med Chem Lett, 2013):

Tests used:
[1] = system: 786-0; test: Cytotoxicity against human 786-0 cells after 72 hrs by MTT assay; type: functional; conditions: 786-0, 72 h
How it was run: (§1)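 MTT redox read-out; absorbance taken at 0 h (T0) and after 72 h exposure, with untreated cells as control (C). GI50 solved from (T − T0)/(C − T0) = 50%, i.e. viability halved relative to untreated after correction for time-zero cell count.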

[2] = system: BXPC-3; test: Cytotoxicity against human BxPC3 cells after 72 hrs by MTT assay; type: functional; conditions: BXPC-3, 72 h; how it was run: as §1
[3] = system: HeLa; test: Cytotoxicity against human HeLa cells after 72 hrs by MTT assay; type: functional; how it was run: as §1
[4] = Cytotoxicity against human U87 cells after 72 hrs by MTT assay; type: functional, U-87MG ATCC; conditions: U-87 MG; how it was run: as §1
[5] = system: T98G; test: Cytotoxicity against human T98G cells after 72 hrs by MTT assay; type: functional; how it was run: as §1
[6] = system: T47D; test: Cytotoxicity against human T47D cells after 72 hrs by MTT assay; type: functional; how it was run: as §1
[7] = system: NCI-H69; test: Cytotoxicity against human H69 cells; type: functional, cell-based
[8] = system: NCI-H69; test: Ratio of NDGA IC50 to compound IC50 for human H69 cells; type: functional

Structure (SMILES) | GI50 [1] [µM] | GI50 [2] [µM] | GI50 [3] [µM] | GI50 [4] [µM] | GI50 [5] [µM] | GI50 [6] [µM] | IC50 [7] [µM] | Ratio IC50 [8]
COc1ccc(CCNS(=O)(=O)c2ccc(OC)c(OC)c2)cc1OC | > 100 | > 100 | > 100 | > 100 | > 100 | > 100 | – | –
COc1ccc(C(=O)N2CCc3cc(OC)c(OC)cc3C2)cc1OC | 24.1 | 13.6 | 8.23 | 20.6 | 10.1 | 11.9 | – | –
COc1ccc(CNC(=O)NCc2ccc(OC)c(OC)c2)cc1OC | > 100 | > 100 | > 100 | > 100 | > 100 | > 100 | – | –
COc1ccc(C2NCCc3cc(OC)c(OC)cc32)cc1OC (stereo not drawn) | > 100 | > 100 | 57.6 | > 100 | > 100 | > 100 | – | –
COc1ccc(NS(=O)(=O)c2ccc(OC)c(OC)c2)cc1OC | > 100 | > 100 | > 100 | > 100 | > 100 | > 100 | – | –
COc1ccc(C2=NCCc3cc(OC)c(OC)cc32)cc1OC | > 100 | > 100 | 79.3 | > 100 | > 100 | > 100 | – | –
COc1ccc(NC(=O)c2ccc(OC)c(OC)c2)cc1OC | > 100 | > 100 | > 100 | > 100 | > 100 | > 100 | – | –
COc1ccc(CCNC(=O)c2ccc(OC)c(OC)c2)cc1OC | > 100 | > 100 | > 100 | > 100 | > 100 | > 100 | – | –
COc1ccc(CCNC(=O)Cc2ccc(OC)c(OC)c2)cc1OC | > 100 | > 100 | > 100 | > 100 | > 100 | > 100 | – | –
COc1ccc(CNS(=O)(=O)c2ccc(OC)c(OC)c2)cc1OC | > 100 | > 100 | > 100 | > 100 | > 100 | > 100 | – | –
COc1ccc(CC(=O)N2CCc3cc(OC)c(OC)cc3C2)cc1OC | > 100 | > 100 | > 100 | > 100 | > 100 | > 100 | – | –
COc1ccc(S(=O)(=O)N2CCc3cc(OC)c(OC)cc3C2)cc1OC | > 50 | > 50 | > 50 | > 50 | > 50 | > 50 | – | –
COc1ccc(CN2CCc3cc(OC)c(OC)cc3C2)cc1OC | > 100 | > 100 | 55.9 | > 100 | > 100 | 45.4 | – | –
COc1ccc(C(=O)C2=NCCc3cc(OC)c(OC)cc32)cc1OC | > 100 | 26.3 | 16.9 | > 100 | > 100 | 16.1 | – | –
COc1ccc(/C=C/C(=O)NCc2ccc(OC)c(OC)c2)cc1OC | 68.4 | > 75 | > 75 | 57.1 | 70.3 | > 100 | – | –
COc1ccc(CNC(=O)c2ccc(OC)c(OC)c2)cc1OC | > 100 | > 100 | > 100 | > 100 | > 100 | > 100 | – | –
COc1ccc(CC(=O)Nc2ccc(OC)c(OC)c2)cc1OC | > 100 | > 100 | > 100 | > 100 | > 100 | > 100 | – | –
COc1ccc(CNC(=O)Cc2ccc(OC)c(OC)c2)cc1OC | > 100 | > 100 | > 100 | > 100 | > 100 | > 100 | – | –
COc1ccc(NC(=O)Nc2ccc(OC)c(OC)c2)cc1OC | > 50 | > 50 | > 50 | > 50 | > 50 | > 50 | – | –
COc1ccc(CNC(=O)Nc2ccc(OC)c(OC)c2)cc1OC | > 100 | > 100 | > 100 | > 100 | > 100 | > 100 | – | –
COc1ccc(/C=C/C=C/c2ccc(OC)c(OC)c2)cc1OC | 2.67 | 3.41 | > 100 | > 100 | > 100 | > 100 | – | –
COc1ccc(/C=C/C(=O)Nc2ccc(OC)c(OC)c2)cc1OC | > 50 | > 50 | > 50 | > 50 | > 50 | > 50 | – | –
Oc1ccc(CCCCc2ccc(O)c(O)c2)cc1O | – | – | – | – | – | – | 0.3 | 10
COc1ccc(/C=C2/CCc3cc(OC)c(OC)cc32)cc1OC (mixture of isomers) | 5.5 | 8.1 | > 25 | > 25 | > 25 | 4.24 | – | –
COc1ccc([C@H]2O[C@H](c3ccc(OC)c(OC)c3)[C@@H](C)[C@H]2C)cc1OC [GANSCHISANDRINE] | > 75 | 17.2 | > 75 | > 75 | 58.3 | 4.4 | – | –
CC(Cc1ccc(O)c(O)c1)C(C)Cc1ccc(O)c(O)c1 (stereo not drawn) [NORDIHYDROGUAIARETIC ACID] | – | – | – | – | – | – | 4.4 | –
COc1ccc(C[C@@H](C)[C@@H](C)Cc2ccc(OC)c(OC)c2)cc1OC [TERAMEPROCOL] | 4.54 | 17.1 | > 50 | > 50 | > 50 | 5.36 | – | –
